Measured values as given in ChEMBL document CHEMBL4138092, “Antibacterial activity and mechanism of action of the benzazole acrylonitrile-based compounds: In vitro, spectroscopic, and docking studies” (2017).
Converted amounts (≈) assume the structure as drawn.

What was measured:
Bacillus spizizenii [1] = assay: Antibacterial activity against Bacillus subtilis ATCC 6633 after 24 to 48 hrs by agar well diffusion method; format: functional
Procedure, shortened: (§1)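 Mueller Hinton agar plates spread with bacteria (10⁶ cells/ml). Wells were filled with 50 µl of compound and incubated at 37 °C for 24–48 h. The inhibition zone diameter (mm) was measured with a transparent scale. Amoxicillin 5.0 mg/ml at 50 µl/well served as the positive control.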

Escherichia coli [2] = assay: Antibacterial activity against Escherichia coli ATCC 25922 after 24 hrs by agar well diffusion method; format: functional; conditions: ATCC 25922, 24 h
Pseudomonas aeruginosa [3] = assay: Antibacterial activity against Pseudomonas aeruginosa ATCC 27853 after 24 hrs by agar well diffusion method; format: functional; conditions: ATCC 27853, 24 h
Staphylococcus aureus [4] = assay: Antibacterial activity against Staphylococcus aureus ATCC 25923 after 24 hrs by agar well diffusion method; format: functional; conditions: ATCC 25923, 24 h
Bacillus spizizenii [5] = assay: Antibacterial activity against Bacillus subtilis ATCC 6633 after 24 hrs by agar well diffusion method; format: functional; conditions: ATCC 6633, 24 h
Escherichia coli [6] = assay: Antibacterial activity against Escherichia coli ATCC 25922 after 24 to 48 hrs by agar well diffusion method; format: functional; procedure, shortened: as §1
Pseudomonas aeruginosa [7] = assay: Antibacterial activity against Pseudomonas aeruginosa ATCC 27853 after 24 to 48 hrs by agar well diffusion method; format: functional; procedure, shortened: as §1
Staphylococcus aureus [8] = assay: Antibacterial activity against Staphylococcus aureus ATCC 25923 after 24 to 48 hrs by agar well diffusion method; format: functional; procedure, shortened: as §1
Bifidobacterium longum = assay: Antibacterial activity against Bifidobacterium infantis after 24 hrs by agar well diffusion method; format: functional, Bifidobacterium longum subsp. infantis

SMILES	MIC (Escherichia coli [2])	MIC (Pseudomonas aeruginosa [3])	MIC (Staphylococcus aureus [4])	MIC (Bacillus spizizenii [5])	MIC (Bifidobacterium longum)	inhibition zone (IZ) (Bacillus spizizenii [1])	inhibition zone (IZ) (Escherichia coli [6])	inhibition zone (IZ) (Pseudomonas aeruginosa [7])	inhibition zone (IZ) (Staphylococcus aureus [8])
N#C/C(=C\c1cnc(N2CCOCC2)nc1)c1nc2ccccc2[nH]1	27.8 µg/mL (≈ 83.6 µM)	27.8 µg/mL (≈ 83.6 µM)	27.8 µg/mL (≈ 83.6 µM)	27.8 µg/mL (≈ 83.6 µM)		39 mm	40 mm	35 mm	35 mm
N#C/C(=C\c1cnc(NCc2ccccc2)nc1)c1nc2ccccc2s1	18.3 µg/mL (≈ 49.5 µM)	18.3 µg/mL (≈ 49.5 µM)	18.3 µg/mL (≈ 49.5 µM)	18.3 µg/mL (≈ 49.5 µM)		39 mm	50 mm	35 mm	35 mm
CN(C)c1ncc(/C=C(\C#N)c2nc3ccccc3s2)cn1	50 µg/mL (≈ 163 µM)	35.8 µg/mL (≈ 116 µM)	35.8 µg/mL (≈ 116 µM)	50 µg/mL (≈ 163 µM)		45 mm	52 mm	32 mm	35 mm

These reach a lower MIC (Escherichia coli [2]). Values come first.

MIC (Escherichia coli [2])	MIC (Pseudomonas aeruginosa [3])	MIC (Staphylococcus aureus [4])	MIC (Bacillus spizizenii [5])	MIC (Bifidobacterium longum)	SMILES	inhibition zone (IZ) (Bacillus spizizenii [1])	inhibition zone (IZ) (Escherichia coli [6])	inhibition zone (IZ) (Pseudomonas aeruginosa [7])	inhibition zone (IZ) (Staphylococcus aureus [8])
11.1 µg/mL (≈ 28.5 µM)	11.1 µg/mL (≈ 28.5 µM)	11.1 µg/mL (≈ 28.5 µM)	20 µg/mL (≈ 51.3 µM)		N#C/C(=C\c1cnc(Nc2ccc(Cl)cc2)nc1)c1nc2ccccc2s1	35 mm	40 mm	30 mm	30 mm
1.5 µg/mL (≈ 4.1 µM)	1 µg/mL (≈ 2.74 µM)	1.5 µg/mL (≈ 4.1 µM)	1.5 µg/mL (≈ 4.1 µM)	1.5 µg/mL (≈ 4.1 µM)	CC1(C)S[C@@H]2[C@H](NC(=O)[C@H](N)c3ccc(O)cc3)C(=O)N2[C@H]1C(=O)O [AMOXICILLIN]	14 mm	21 mm	24 mm	25 mm
